Experimental data: ChEMBL document CHEMBL1156871, “Nonpeptidic tetrafluorophenoxymethyl ketone cruzain inhibitors as promising new leads for Chagas disease chemotherapy” (J Med Chem, 2010)
The source made the active and inactive calls. The calls are words filed in the database; no cut-off is given here.

Assays:
Trypanosoma cruzi [1] = assay: Antitrypanosomal activity against Trypanosoma cruzi Y strain infected in BESM cells assessed as reduction of parasite number after 72 hrs; type: functional, organism-based
Procedure, shortened: (§1)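 BESM cells in RPMI-1640 with 5% heat-inactivated FCS (37 °C, 5% CO2) infected with Y-strain trypomastigotes, then given fresh medium with inhibitor at 0, 0.3, 1, 3 and 10 μM for 72 h. Fixed in 4% paraformaldehyde and stained with DAPI (0.1 μg/mL), then imaged. Nuclei were sorted by size: host >150 μm², parasite 2-4 μm². The parasite/host nuclei ratio gave the IC50, and the loss of host nuclei gave cytotoxicity. Duplicate or triplicate runs averaged.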

Cruzipain = Cruzipain (Trypanosoma cruzi, UniProt P25779); assay: (§2) Inhibition of Trypanosoma cruzi cruzain
[2] = molecular target: Cruzipain (Trypanosoma cruzi) (UniProt P25779); assay: as §2
[3] = molecular target: Cruzipain (Trypanosoma cruzi) (UniProt P25779); assay: Ratio of kinact to Ki for Trypanosoma cruzi cruzain
[4] = Cytotoxicity against BEMS cells; type: cell-based; settings: Bos taurus; procedure, shortened: as §1
Trypanosoma cruzi [5] = assay: Antitrypanosomal activity against Trypanosoma cruzi trypomastigotes infected in C3H mouse assessed as infection in liver at 20 mg/kg, ip bid for 27 days; type: functional, organism-based; parameters: dose 20 mg/kg
Procedure, shortened: (§3)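 Female C3H mice (mean 22 g) infected ip with 1.2 × 10⁶ tissue-culture trypomastigotes. From 24 h post-infection, treated (n=5) with 20 mg/kg ip b.i.d. for 27 days in 70% DMSO:30% water, prepared daily; untreated controls n=3. Mice were sacrificed at day 77 post-infection for symptom scoring and histopathology of heart, skeletal muscle, liver, spleen and colon.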

Trypanosoma cruzi [6] = assay: Antitrypanosomal activity against Trypanosoma cruzi trypomastigotes infected mouse model assessed as chagas disease symptoms at 20 mg/kg, ip bid for 27 days measured after 77 days of post infection
Trypanosoma cruzi [7] = assay: Antitrypanosomal activity against Trypanosoma cruzi trypomastigotes infected in C3H mouse assessed as infection in skeletal muscle at 20 mg/kg, ip bid for 27 days; type: functional, organism-based; parameters: dose 20 mg/kg; settings: Muscle tissue; procedure, shortened: as §3
Trypanosoma cruzi [8] = assay: Antitrypanosomal activity against Trypanosoma cruzi trypomastigotes infected in C3H mouse assessed as infection in heart at 20 mg/kg, ip bid for 27 days; type: functional, organism-based; parameters: dose 20 mg/kg; procedure, shortened: as §3
Trypanosoma cruzi [9] = assay: Antitrypanosomal activity against Trypanosoma cruzi trypomastigotes infected in C3H mouse assessed as acute chagas disease symptoms at 20 mg/kg, ip bid for 27 days; type: functional, organism-based; parameters: dose 20 mg/kg; procedure, shortened: as §3
Mus musculus = assay: Toxicity in Trypanosoma cruzi trypomastigotes infected mouse model at 20 mg/kg, ip bid for 27 days; settings: in vivo, 648 h
Trypanosoma cruzi [10] = assay: Antitrypanosomal activity against Trypanosoma cruzi trypomastigotes infected in C3H mouse assessed as infection in spleen at 20 mg/kg, ip bid for 27 days; type: functional, organism-based; parameters: dose 20 mg/kg; procedure, shortened: as §3
Trypanosoma cruzi [11] = assay: Antitrypanosomal activity against Trypanosoma cruzi trypomastigotes infected in C3H mouse assessed as infection in colon at 20 mg/kg, ip bid for 27 days; type: functional, organism-based; parameters: dose 20 mg/kg; procedure, shortened: as §3

Cruzipain, sequence (P25779 whole entry): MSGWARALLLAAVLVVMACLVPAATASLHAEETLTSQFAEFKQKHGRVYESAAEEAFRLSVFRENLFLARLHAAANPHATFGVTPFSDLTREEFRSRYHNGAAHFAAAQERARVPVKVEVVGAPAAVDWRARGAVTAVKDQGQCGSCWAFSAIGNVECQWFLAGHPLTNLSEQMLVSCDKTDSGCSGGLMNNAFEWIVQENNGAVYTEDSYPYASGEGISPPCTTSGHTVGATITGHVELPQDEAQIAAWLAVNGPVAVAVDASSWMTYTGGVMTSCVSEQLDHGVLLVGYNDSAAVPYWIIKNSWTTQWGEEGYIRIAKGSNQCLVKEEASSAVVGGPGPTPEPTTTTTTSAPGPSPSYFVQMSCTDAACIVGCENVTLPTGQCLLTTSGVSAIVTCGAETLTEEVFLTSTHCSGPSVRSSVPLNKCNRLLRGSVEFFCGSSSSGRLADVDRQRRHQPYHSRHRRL
Cruzipain (Trypanosoma cruzi), sequence (P25779 123-467 limits assumed): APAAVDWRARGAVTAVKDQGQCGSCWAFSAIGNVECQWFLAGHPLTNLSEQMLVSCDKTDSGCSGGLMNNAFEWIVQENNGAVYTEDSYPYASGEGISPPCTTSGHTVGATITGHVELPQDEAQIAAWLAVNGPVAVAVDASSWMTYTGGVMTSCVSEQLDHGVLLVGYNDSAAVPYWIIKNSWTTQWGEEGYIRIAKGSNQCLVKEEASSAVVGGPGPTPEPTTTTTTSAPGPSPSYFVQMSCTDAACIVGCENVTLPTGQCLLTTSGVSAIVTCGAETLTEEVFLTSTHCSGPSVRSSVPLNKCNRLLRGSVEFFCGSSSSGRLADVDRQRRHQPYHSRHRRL

| Compound | IC50 (Trypanosoma cruzi [1]) | Ki (Cruzipain) | Kinact [2] | Ratio [3] | IC50 [4] | Activity (Trypanosoma cruzi [5]) | Activity (Trypanosoma cruzi [6]) | Activity (Trypanosoma cruzi [7]) | Activity (Trypanosoma cruzi [8]) | Activity (Trypanosoma cruzi [9]) | Activity (Mus musculus) | Activity (Trypanosoma cruzi [10]) | Activity (Trypanosoma cruzi [11]) |
| --- | --- | --- | --- | --- | --- | --- | --- | --- | --- | --- | --- | --- | --- |
| CCC(C(=O)COc1c(F)c(F)cc(F)c1F)n1cc([C@@](C)(NCc2ccc3ncccc3c2)C2CCC2)nn1 (mixture of isomers) | 5.8 µM | 350 nM | 0.096 s⁻¹ | 522000 M⁻¹ s⁻¹ | > 10 µM | – | – | – | – | – | – | – | – |
| CCC(C(=O)COc1c(F)c(F)cc(F)c1F)n1cc([C@](C)(CC(C)C)NCc2ccc3ncccc3c2)nn1 (some centres undefined) | 5.7 µM | 190 nM | 0.048 s⁻¹ | 487000 M⁻¹ s⁻¹ | > 10 µM | – | – | – | – | – | – | – | – |
| CCCCC(C(=O)COc1c(F)c(F)cc(F)c1F)n1cc([C@@](C)(NCc2ccc3ncccc3c2)C2CCCC2)nn1 (some centres undefined) | 4.2 µM | 110 nM | – | – | 10 µM | – | – | – | – | – | – | – | – |
| CCCCC(C(=O)COc1c(F)c(F)cc(F)c1F)n1cc([C@](C)(CC(C)C)NCc2ccc3ncccc3c2)nn1 (some centres undefined) | 3.1 µM | 100 nM | 0.036 s⁻¹ | 657000 M⁻¹ s⁻¹ | > 10 µM | – | – | – | – | – | – | – | – |
| CCCCC(C(=O)COc1c(F)c(F)cc(F)c1F)n1cc([C@@](C)(NCc2ccc3ncccc3c2)C2CC2)nn1 (some centres undefined) | 4.3 µM | 940 nM | 0.089 s⁻¹ | 179000 M⁻¹ s⁻¹ | > 10 µM | – | – | – | – | – | – | – | – |
| CCCCC(C(=O)COc1c(F)c(F)cc(F)c1F)n1cc([C@@](C)(NCc2ccc3ncccc3c2)C(C)C)nn1 (some centres undefined) | 5.1 µM | – | – | – | > 10 µM | Active | Active | inactive | Active | Non-toxic | Non-toxic | Active | Active |
| CCC(C(=O)COc1c(F)c(F)cc(F)c1F)n1cc([C@@](C)(NCc2ccc3ncccc3c2)C(C)C)nn1 (some centres undefined) | 8.3 µM | 1040 nM | 0.066 s⁻¹ | 124000 M⁻¹ s⁻¹ | > 10 µM | – | – | – | – | – | – | – | – |
| CCCCC(C(=O)COc1c(F)c(F)cc(F)c1F)n1cc([C@@](C)(NCc2ccc3ncccc3c2)C2CCCCC2)nn1 (some centres undefined) | – | 1220 nM | 0.037 s⁻¹ | 58000 M⁻¹ s⁻¹ | – | – | – | – | – | – | – | – | – |
| CCCCC(C(=O)COc1c(F)c(F)cc(F)c1F)n1cc([C@@](C)(NCc2ccc3ncccc3c2)C2CCC2)nn1 (some centres undefined) | 4.1 µM | 130 nM | 0.047 s⁻¹ | 680000 M⁻¹ s⁻¹ | > 10 µM | – | – | – | – | – | – | – | – |
| CC(C(=O)COc1c(F)c(F)cc(F)c1F)n1cc([C@@](C)(NCc2ccc3ncccc3c2)C(C)C)nn1 (some centres undefined) | – | 6760 nM | 0.043 s⁻¹ | 12300 M⁻¹ s⁻¹ | – | – | – | – | – | – | – | – | – |
